{"source": "paper PMC4235474", "about": "(Clinical Pharmacology : Advances and Applications, 2014)", "key": {"[1]": {"assay": "Multiple-dose steady-state plasma pharmacokinetics", "type": "in vivo, healthy subjects (human)", "details": "for Coefficient of variation (intersubject variability) for exposure parameters (AUC0–24, Cmax, Cmin): apixaban 2.5 mg BID"}, "[2]": {"molecular_target": "factor Xa (Bos taurus, UniProt P00743)", "sequence (P00743 234-492 limits assumed)": "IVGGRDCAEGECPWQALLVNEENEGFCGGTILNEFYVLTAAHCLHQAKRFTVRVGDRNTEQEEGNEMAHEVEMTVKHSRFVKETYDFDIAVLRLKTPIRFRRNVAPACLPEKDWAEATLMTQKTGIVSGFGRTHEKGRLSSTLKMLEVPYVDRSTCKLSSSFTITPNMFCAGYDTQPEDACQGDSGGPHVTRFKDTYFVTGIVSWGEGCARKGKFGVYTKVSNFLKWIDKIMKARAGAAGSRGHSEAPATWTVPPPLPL", "sequence (P00743 41-180 partner limits assumed)": "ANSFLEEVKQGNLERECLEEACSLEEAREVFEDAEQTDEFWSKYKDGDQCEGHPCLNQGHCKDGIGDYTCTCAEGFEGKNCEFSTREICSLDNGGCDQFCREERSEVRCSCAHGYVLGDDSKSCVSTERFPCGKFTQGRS", "assay": "Steady-state plasma anti-factor Xa activity", "type": "in vivo, healthy subjects (human)", "details": "for slope of concentration–AXA linear regression: AXA versus plasma concentration, P<0.0001 between drugs; for intercept in regression equation anti-FXa vs plasma concentration / slope in regression equation anti-FXa vs plasma concentration: Figure 4 regression equation; for AXA Tpeak median (min–max): time of peak anti-FXa activity, day 4 steady state; for AXA AUC(0–24) G mean (CV): 0 to 24 hours after morning dose, rivaroxaban 10 mg QD"}, "[3]": {"details": "cited from earlier work; for fluctuation in mean concentrations / mean terminal half-life: apixaban 2.5 mg BID, multiple ascending dose study"}, "[4]": {"tested_on": "healthy subjects", "assay": "Safety and tolerability", "type": "in vivo, human", "details": "for deaths or serious AEs: during the study; for number of subjects reporting AEs: of 14 subjects; for tolerability: rivaroxaban 10 mg QD, apixaban 2.5 mg BID for 4 days", "summary_of_the_method": "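Randomized open-label two-period crossover in healthy volunteers housed in a clinical unit. Each took two oral factor Xa inhibitors for 4 days: one at 2.5 mg twice daily, the other at 10 mg once daily. Physical exam, vital signs, 12-lead ECG and blood/urine labs were done at screening, before each period and at discharge. AEs were monitored throughout, MedDRA-coded, and graded for severity, onset, drug relationship and outcome.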"}, "[5]": {"details": "cited from earlier work"}, "[6]": {"details": "VTEp patients; cited from earlier work"}, "[7]": {"tested_on": "prothrombin time", "details": "at a concentration of 1,000 ng/mL; cited from earlier work"}, "[8]": {"details": "day 4 steady state, rivaroxaban 10 mg QD"}, "[9]": {"details": "day 4 steady state, rivaroxaban 10 mg QD, apixaban 2.5 mg BID oral, N=14"}}, "note": "Values joined by “and” are separate entries in the source; they are usually repeats but may differ in a detail not shown here. Equal entries are not always repeated. Where two headings read alike, the source gives them in different places. Marks after values point to notes of the source that are not given here.", "data": [{"smiles": "COc1ccc(-n2nc(C(N)=O)c3c2C(=O)N(c2ccc(N4CCCCC4=O)cc2)CC3)cc1", "note": "[Apixaban, apixaban]", "values": [{"measurement": "T1/2 Mean (SD), terminal half-life", "setting": "[1]; after last dose on day 4 (apixaban: evening dose; rivaroxaban: morning dose), N=14", "value": "8.65 (2.19) ^* h"}, {"measurement": "Coefficient of variation (intersubject variability) for exposure parameters (AUC0–24, Cmax, Cmin)", "setting": "[1]; [8]", "value": "20%–24%"}, {"measurement": "Cmax G mean (%CV)", "setting": "[1]; [9]", "value": "80.5 (23) ng/mL"}, {"measurement": "Tmax", "setting": "[1]; human, plasma, oral", "value": 2, "unit": "h"}, {"measurement": "AUC(0-t)", "setting": "[1]; human, plasma, oral, 2.5 mg", "value": 527, "unit": "ng·h/mL"}, {"measurement": "AXA AUC(0–12) G mean (CV)", "setting": "[2]; 0 to 12 hours after morning dose, day 4, apixaban 2.5 mg BID, N=14", "value": "7.42 (21) IU · h/mL"}, {"measurement": "slope of concentration–AXA linear regression", "setting": "[2]", "value": 0.0134, "unit": "IU/ng"}, {"measurement": "intercept in regression equation anti-FXa vs plasma concentration", "setting": "[2]", "value": 0.02753}, {"measurement": "slope in regression equation anti-FXa vs plasma concentration", "setting": "[2]", "value": 0.01342}, {"measurement": "AXA T1/2 Mean (SD)", "setting": "[2]; determined after evening dose on day 4, apixaban 2.5 mg BID", "value": "8.9 h and 8.91 (2.46) ^‡ h"}, {"measurement": "AXA Tpeak median (min–max)", "setting": "[2]; N=14", "value": "2.00 (1.00–3.00) h"}, {"measurement": "AXA Tpeak median (min–max)", "setting": "[2]; N=14, listed as apixaban", "value": 2, "unit": "h"}, {"measurement": "time to steady state", "setting": "[3]; BID dosing", "value": "2 to 3", "unit": "days"}, {"measurement": "fluctuation in mean concentrations", "setting": "[3]; Japanese subjects", "value": "~ 4.2"}, {"measurement": "mean terminal half-life", "setting": "[3]; Japanese subjects", "value": 9.7, "unit": "h"}, {"measurement": "fluctuation in mean concentrations", "setting": "[3]; Western subjects", "value": "~ 3.0"}, {"measurement": "mean terminal half-life", "setting": "[3]; Western subjects", "value": 8.1, "unit": "h"}, {"measurement": "terminal half-life", "setting": "[3]", "value": "~ 12 hours"}, {"measurement": "time to maximal plasma concentrations after administration", "setting": "[3]", "value": "~ 3 hours"}, {"measurement": "accumulation", "setting": "[3]; following BID dosing", "value": "< 2", "unit": "fold"}, {"measurement": "bioavailability", "setting": "[3]; not significantly influenced by dose or meals", "value": "~ 50%"}, {"measurement": "deaths or serious AEs", "setting": "[4]", "value": "No deaths or serious AEs"}, {"measurement": "number of subjects reporting AEs", "setting": "[4]", "value": "eight"}, {"measurement": "tolerability", "setting": "[4]", "value": "well-tolerated"}, {"measurement": "Protein binding", "setting": "[5]", "value": "~ 87%"}]}, {"smiles": "O=C(NC[C@H]1CN(c2ccc(N3CCOCC3=O)cc2)C(=O)O1)c1ccc(Cl)s1", "note": "[Rivaroxaban, rivaroxaban]", "values": [{"measurement": "AUC0–24 at steady state, rivaroxaban higher than apixaban", "setting": "[1]; daily AUC", "value": "~ 17%"}, {"measurement": "Cmax, rivaroxaban relative to apixaban (higher)", "setting": "[1]; day 4", "value": "~ 2 fold"}, {"measurement": "Cmin, rivaroxaban lower than apixaban", "setting": "[1]; day 4", "value": "~ 40%"}, {"measurement": "Coefficient of variation (intersubject variability) for exposure parameters (AUC0–24, Cmax, Cmin)", "setting": "[1]; [8]", "value": "29%–46%"}, {"measurement": "Cmin G mean (%CV)", "setting": "[1]; [9]", "value": "10.1 (39) ng/mL"}, {"measurement": "Cmax/Cmin ratio, rivaroxaban relative to apixaban", "setting": "[1]; geometric mean ratio, 90% CI: 2.82–4.61", "value": 3.6, "unit": "fold"}, {"measurement": "AXA AUC(0–24) G mean (CV)", "setting": "[2]; day 4, apixaban 2.5 mg BID, N=14", "value": "17.8 (29) IU · h/mL"}, {"measurement": "AXA AUC(0–24) G mean (CV)", "setting": "[2]; day 4, apixaban 2.5 mg BID, N=14, listed as rivaroxaban", "value": 17.8, "unit": "IU · h/mL"}, {"measurement": "slope of concentration–AXA linear regression", "setting": "[2]", "value": 0.0172, "unit": "IU/ng"}, {"measurement": "intercept in regression equation anti-FXa vs plasma concentration", "setting": "[2]", "value": "−0.03215"}, {"measurement": "slope in regression equation anti-FXa vs plasma concentration", "setting": "[2]", "value": 0.01719}, {"measurement": "AXA AUC(0–24), rivaroxaban higher than apixaban", "setting": "[2]; geometric mean", "value": "~ 34%"}, {"measurement": "AXA AUC(0–24), rivaroxaban relative to apixaban (higher)", "setting": "[2]; steady state", "value": "~1.3", "unit": "fold"}, {"measurement": "Peak AXA, rivaroxaban relative to apixaban (higher)", "setting": "[2]; steady state", "value": "~ 2.5 fold"}, {"measurement": "trough AXA, rivaroxaban lower than apixaban", "setting": "[2]; steady state", "value": "~ 30%"}, {"measurement": "AXA Tpeak median (min–max)", "setting": "[2]; N=14", "value": "2.00 (1.00–3.00) h"}, {"measurement": "AXA Tpeak median (min–max)", "setting": "[2]; N=14, listed as rivaroxaban", "value": 2, "unit": "h"}, {"measurement": "terminal half-life", "setting": "[3]", "value": "~ 10 hours"}, {"measurement": "time to maximal plasma concentrations after administration", "setting": "[3]", "value": "~ 3 hours"}, {"measurement": "bioavailability", "setting": "[3]; depending on dose and administration with a meal", "value": "66%–100%"}, {"measurement": "accumulation", "setting": "[3]; following QD administration", "value": "does not show appreciable accumulation"}, {"measurement": "half-life", "setting": "[3]; rivaroxaban 5 mg QD, healthy subjects", "value": 8.4, "unit": "h"}, {"measurement": "Cmax/Cmin ratio", "setting": "[6]", "value": "~ 7"}, {"measurement": "number of AEs reported", "setting": "[4]; after start of study medication, 14 subjects, all mild", "value": "Twelve"}, {"measurement": "deaths or serious AEs", "setting": "[4]", "value": "No deaths or serious AEs"}, {"measurement": "number of subjects reporting AEs", "setting": "[4]", "value": "seven"}, {"measurement": "tolerability", "setting": "[4]", "value": "well-tolerated"}, {"measurement": "effect in the prothrombin time assay", "setting": "[7]", "value": "greater effect than apixaban"}, {"measurement": "Protein binding", "setting": "[5]", "value": "~ 93%"}]}]}
